Experimental data: ChEMBL document CHEMBL1144333, “Dipyridyl amides: potent metabotropic glutamate subtype 5 (mGlu5) receptor antagonists” (Bioorg Med Chem Lett, 2005)
pIC50: −log10 of the molar value.

Assays:
[1] = target: T1, Metabotropic glutamate receptor 5 (Homo sapiens, UniProt P41594); experiment: Inhibitory concentration against human recombinant metabotropic glutamate receptor 5 (mGlu5) in Ltk cells determined using fluorescence detection method; type: cell-based
Outline: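 Automated functional Ca2+ flux assay in Ltk cells stably expressing human recombinant mGlu5. Changes in cytosolic Ca2+ were read by fluorescence with the Ca2+-sensitive dye fura-2. IC50 values are means of two to three experiments.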

[2] = target: T1, Metabotropic glutamate receptor 5; experiment: Inhibitory concentration against human recombinant metabotropic glutamate receptor 5 (mGlu5) in Ltk cells determined using fluorescence detection method; IA=Inactive; type: cell-based
Outline: (§1)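 Automated functional Ca2+ flux assay in Ltk cells stably expressing human recombinant mGlu5. Changes in cytosolic Ca2+ were read by fluorescence with the Ca2+-sensitive dye fura-2. IC50 values are means of two to three experiments. Compounds were called not active when IC50 > 10 μM.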

[3] = Oral bioavailability in rat; LOQ = limit of quantitation; type: ADME, organism-based; details: in vivo
[4] = High plasma clearance in rat was determined; type: ADME, organism-based; details: read-out: Clp
[5] = Modest half life in rat was determined; LOQ = limit of quantitation; type: ADME; details: in vivo
[6] = Modest half life in rat was determined; type: ADME; details: in vivo
[7] = target: T1, Metabotropic glutamate receptor 5; experiment: Inhibitory concentration against human recombinant metabotropic glutamate receptor 5 (mGlu5) in Ltk cells determined using fluorescence detection method; NA=Not Active; type: cell-based; outline: as §1
[8] = High plasma clearance was determined; type: ADME, organism-based; details: rat, read-out: Clp
[9] = Modest half life was determined; type: ADME; details: rat
[10] = Low oral bioavailability was determined; type: ADME, organism-based; details: rat, in vivo

T1 sequence (P41594 whole entry): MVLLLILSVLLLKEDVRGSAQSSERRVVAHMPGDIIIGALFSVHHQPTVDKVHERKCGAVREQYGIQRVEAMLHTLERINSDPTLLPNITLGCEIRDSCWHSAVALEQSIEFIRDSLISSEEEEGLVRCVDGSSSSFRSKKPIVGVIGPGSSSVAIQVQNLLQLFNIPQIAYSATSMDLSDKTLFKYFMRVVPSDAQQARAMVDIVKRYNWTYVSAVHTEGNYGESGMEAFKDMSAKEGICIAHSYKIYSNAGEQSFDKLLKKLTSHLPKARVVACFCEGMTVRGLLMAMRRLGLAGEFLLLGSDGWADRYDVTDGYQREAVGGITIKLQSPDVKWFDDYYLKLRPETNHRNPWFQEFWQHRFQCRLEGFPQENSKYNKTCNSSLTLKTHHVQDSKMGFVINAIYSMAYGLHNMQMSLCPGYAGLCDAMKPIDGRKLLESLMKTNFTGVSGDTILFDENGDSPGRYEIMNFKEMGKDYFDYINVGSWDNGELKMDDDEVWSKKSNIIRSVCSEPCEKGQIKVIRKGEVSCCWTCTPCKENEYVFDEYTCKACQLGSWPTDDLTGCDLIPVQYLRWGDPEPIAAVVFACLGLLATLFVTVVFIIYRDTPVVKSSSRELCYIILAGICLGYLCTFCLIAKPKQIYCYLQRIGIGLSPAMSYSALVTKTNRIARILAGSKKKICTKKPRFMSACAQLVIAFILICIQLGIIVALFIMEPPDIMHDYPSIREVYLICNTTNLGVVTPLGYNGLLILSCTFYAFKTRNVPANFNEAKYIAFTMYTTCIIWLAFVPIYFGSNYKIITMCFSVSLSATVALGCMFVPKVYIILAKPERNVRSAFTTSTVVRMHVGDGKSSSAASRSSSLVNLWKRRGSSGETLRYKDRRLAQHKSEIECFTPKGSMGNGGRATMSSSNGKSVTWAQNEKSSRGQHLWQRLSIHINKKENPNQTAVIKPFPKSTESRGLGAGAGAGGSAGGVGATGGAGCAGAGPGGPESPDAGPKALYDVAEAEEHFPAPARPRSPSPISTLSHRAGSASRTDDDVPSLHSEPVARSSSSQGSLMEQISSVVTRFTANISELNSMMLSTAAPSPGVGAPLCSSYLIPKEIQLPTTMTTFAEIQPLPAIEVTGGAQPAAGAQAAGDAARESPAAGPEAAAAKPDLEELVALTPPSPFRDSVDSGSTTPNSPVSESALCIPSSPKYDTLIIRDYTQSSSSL

SMILES: Cc1cncc(C(=O)Nc2ccccn2)n1
- pIC50 [1]: 6.78

SMILES: Cc1ccc(O)c(C(=O)Nc2cccc(C)n2)c1
- pIC50 [1]: 6.98

SMILES: CN(C)c1nc(N)c(C(=O)Nc2ccccn2)nc1Cl
- pIC50 [1]: 6.87

SMILES: Nc1ncc(Br)nc1C(=O)Nc1ccccn1
- pIC50 [1]: 7.92

SMILES: O=C(Nc1ccccn1)c1cccc(Br)c1
- IC50 [2]: Not Active

SMILES: Nc1nc(N)c(C(=O)Nc2ccccn2)nc1Cl
- pIC50 [1]: 5.42

SMILES: Cc1cccc(NC(=O)c2nc(C)ccc2O)n1
- F [3]: Limit of quantification
- pIC50 [1]: 8.15
- clearance [4]: > 100 mL/min/kg
- T1/2 [5]: Limit of quantification

SMILES: Cc1cccc(NC(=O)c2nc(C)ccc2Nc2cccnc2)n1
- half-life [6]: 75 min
- pIC50 [1]: 7.96
- clearance [4]: 176 mL/min/kg

SMILES: Cc1cccc(NC(=O)c2cccc(C)n2)n1
- pIC50 [1]: 7.49

SMILES: CNc1ncc(Cl)nc1C(=O)Nc1ccccn1
- pIC50 [1]: 6.84

SMILES: O=C(Nc1ccccn1)c1cnccn1
- IC50 [7]: Not Active

SMILES: Cc1cccc(N(C)C(=O)c2nc(C)cnc2N)n1
- IC50 [2]: Not Active

SMILES: O=C(Nc1ccccn1)c1cncc(Cl)n1
- pIC50 [1]: 6.60

SMILES: O=C(Nc1ccccn1)c1cncc(Br)c1
- IC50 [2]: Not Active

SMILES: CN(C)c1cnc(C(=O)Nc2ccccn2)c(N)n1
- pIC50 [1]: 5.29

SMILES: Cc1cccc(NC(=O)c2cccc(Br)n2)n1
- pIC50 [1]: 7.68

SMILES: CN(C)c1ncc(C(=O)Nc2ccccn2)nc1Cl
- pIC50 [1]: 6.80

SMILES: CN(C)c1ncc(Br)nc1C(=O)Nc1ccccn1
- IC50 [7]: Not Active

SMILES: Cc1cccc(NC(=O)c2nc(C)cnc2N)n1
- pIC50 [1]: 8.10

SMILES: Cc1cnc(N)c(C(=O)Nc2ccccn2)n1
- clearance [8]: 56 mL/min/kg
- pIC50 [1]: 7.55
- half-life [9]: 264 min
- bioavailability [10]: 20%

SMILES: Nc1nc(N2CCCCC2)c(Cl)nc1C(=O)Nc1ccccn1
- pIC50 [1]: 6.99

SMILES: Cc1cccc(NC(=O)c2nc(C)ccc2N)n1
- pIC50 [1]: 7.66

SMILES: CC(C)Nc1nc(N)c(C(=O)Nc2ccccn2)nc1Cl
- pIC50 [1]: 7.64

SMILES: Nc1ncc(Cl)nc1C(=O)Nc1ccccn1
- pIC50 [1]: 7.96

SMILES: Nc1nccnc1C(=O)Nc1ccccn1
- pIC50 [1]: 5.45

SMILES: Cc1cccc(NC(=O)c2nc(Cl)cnc2N)n1
- pIC50 [1]: 8.30
